Compound activity as filed in PubChem BioAssay.
A selection: hits, their analogues and other compounds. The true share with any hit is near 2.3%.
Rpn11 block: inhibitors of human proteasome Rpn11 | O00487 | human 26S proteasome, Ub4-pepOG fluorescence polarization; 20S core pre-blocked with epoxomicin | calls only at 20 µM | 0.59% of 360,000 active;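 active = inhibition at 20 µM, scaled to each plate's controls, above about 33%, limit read from the data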
CRFBP-R2 block: blocks CRF-induced signaling of the CRF-BP/CRF-R2 complex; 0.59% of 350,000 active; inhibition, % at 11.8 µM; HEK293 CRF-R2/CRF-BP, CRF-induced calcium fluorescence;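 active = inhibition of the ligand-induced calcium signal above about 50% at the single tested concentration, limit read from the data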
CSN inh: inhibitors of human CSN-mediated cullin deneddylation; Q92905; Purified CSN, SCF-Nedd8-OG deneddylation, fluorescence polarization; 0.38% of 360,000 active; AID 651999; inhibition, % at 12.5 µM;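 active = pattern-corrected inhibition above about 35%, with an unprinted fluorescence ratio check between 0.5 and 1.5, limit read from the data, passing the limit was not always enough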;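 note: 0% = enzyme with substrate and 100% = substrate without enzyme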
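test system = HEK293T-derived human Csn5 enzyme | amount = 0.24 nM Csn5 enzyme, final concentration | medium = Tris/NaCl/DTT buffer, pH 7.5 | schedule = 90 min reaction at room temperature | signal = FP | evaluation = inhibition of Csn5 cleavage, % | compound dosing = single dose of 12.5 µM compound with 0.25% DMSO | probe or stimulus = 10 nM SCFSkp2-Nedd8OG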
TPT1 inh: blocks Candida albicans tRNA 2'-phosphotransferase. inhibition, % at 5 µM. recombinant caTPT1, FP RNA substrate dephosphorylation. 0.81% of 300,000 active;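 active = inhibition above the mean of all tested compounds plus 3 SD, set per screening campaign, cut at about 24% in these data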;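 note: plate controls were DMSO alone for no effect and ferristatin control at 100 nM for full effect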
CRFR2-BP ag: agonists of human CRF-binding protein/CRF-R2 receptor complex; HEK293 CRF-R2/CRF-BP, calcium dye fluorescence (FLIPR); percent of saturating CRF peptide response; activation, % at 13.2 µM; 0.46% of 350,000 active;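 active = activation of at least 50%, plus an integration ratio under a set limit after plate pattern correction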;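 note: plate controls were neutral control wells without compound for no effect and CRF at EC100 for full effect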
HNF4A DNA FP: change in binding of human HNF4 alpha to DNA. 0.3% of 360,000 active. activity change, % at 10 µM. HNF4a-FITC DNA binding, fluorescence polarization, 1 h. AID 1224865. P41235; in the data active = activity change above about 30%, passing the limit was not always enough
CSN deneddyl val: validation of inhibitors of human CSN-mediated cullin deneddylation | inhibition, % at 16.6 µM | shares compounds with CSN inh | 62% of 540 active | Csn5 deneddylation of SCF-Nedd8OG, fluorescence polarization, 90 min; in the data active = inhibition above about 50%;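 note: 0% = DMSO with enzyme and 100% = no enzyme wells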
MMP-2 counter: MMP-2 (human) inhibition, counter-screen for CSN hits; shares compounds with CSN inh; recombinant MMP-2, FRET substrate fluorescence, 60 min; inhibition, % at 16.6 µM; 33% of 540 active;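 active = corrected plate-normalized z-score of 5 or more, or -5 or less, or inhibition of 15% or more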;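 note: plate controls were DMSO wells with enzyme for no effect and buffer wells lacking MMP-2 for full effect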
Target sequence (P08253 whole entry, looked up): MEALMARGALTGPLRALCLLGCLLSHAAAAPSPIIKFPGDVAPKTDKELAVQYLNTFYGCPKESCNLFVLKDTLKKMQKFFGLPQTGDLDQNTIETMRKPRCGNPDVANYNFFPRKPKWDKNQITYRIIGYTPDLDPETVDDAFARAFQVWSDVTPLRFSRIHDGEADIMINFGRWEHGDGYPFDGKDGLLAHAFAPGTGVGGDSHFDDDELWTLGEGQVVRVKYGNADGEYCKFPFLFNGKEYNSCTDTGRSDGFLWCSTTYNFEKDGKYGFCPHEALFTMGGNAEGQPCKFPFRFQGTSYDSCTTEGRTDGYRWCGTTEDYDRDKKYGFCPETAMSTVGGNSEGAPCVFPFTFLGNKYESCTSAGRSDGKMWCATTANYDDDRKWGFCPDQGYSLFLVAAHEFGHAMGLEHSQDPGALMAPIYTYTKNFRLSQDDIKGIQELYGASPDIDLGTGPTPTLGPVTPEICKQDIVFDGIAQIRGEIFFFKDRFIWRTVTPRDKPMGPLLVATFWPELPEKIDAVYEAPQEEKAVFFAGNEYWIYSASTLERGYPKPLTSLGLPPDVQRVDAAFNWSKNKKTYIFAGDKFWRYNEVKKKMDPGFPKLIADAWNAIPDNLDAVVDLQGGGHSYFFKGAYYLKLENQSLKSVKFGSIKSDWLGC
Thrombin counter: counter-screen for CSN deneddylation inhibitors: bovine thrombin inhibition | shares compounds with CSN inh | bovine thrombin cleavage of Ub4-pepOG, fluorescence polarization | inhibition, % at 16.6 µM | 49% of 540 active | AID 720656;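 active = inhibition at or above a set limit, with a fluorescence interference ratio between 0.5 and a set maximum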
An asterisk follows results filed as active.

Results for O=C(O)COc1ccc(/C=N/NC(=O)c2ccc(-c3csc(Nc4ccc(Cl)cc4)n3)cc2)cc1 ?
Rpn11 block: active; CRFBP-R2 block: -4.6; CSN inh: 93.4*; CRFR2-BP ag: -1.4; HNF4A DNA FP: -91.2; CSN deneddyl val: 97.8*; MMP-2 counter: 16.2*; Thrombin counter: -6.6

What do the screens show for `CN1C(=S)N(c2cccnc2)C(=O)/C1=C\c1ccc(N(C)C)cc1`?
CRFBP-R2 block: -31.9; CSN inh: 46.8*; CRFR2-BP ag: 36.9; HNF4A DNA FP: 75.9*; CSN deneddyl val: 67.8*; MMP-2 counter: -9.8; Thrombin counter: 21.9*

What do the screens show for `O=C1NC(=O)N(c2ccccc2)C1=O`?
Rpn11 block: inactive; CRFBP-R2 block: -2.4; CSN inh: 2.9; TPT1 inh: -3.4; CRFR2-BP ag: -0.5; HNF4A DNA FP: -2.8

How did COc1cc(/C=C/C=C2/CC/C(=C/C=C/c3ccc(O)c(OC)c3)C2=O)ccc1O do in these assays?
CRFBP-R2 block: -15.8; CSN inh: 115.2*; CRFR2-BP ag: 11.1; HNF4A DNA FP: 108.1; CSN deneddyl val: -52.6; MMP-2 counter: -40.9*; Thrombin counter: 52.0*

What do the screens show for `Cc1cc(N)c2cc(NC(=O)/C=C/c3ccccc3Cl)ccc2n1`?
Rpn11 block: active; CRFBP-R2 block: -9.8; CSN inh: 107.8*; TPT1 inh: -2.0; CRFR2-BP ag: -0.5; HNF4A DNA FP: 37.1*; CSN deneddyl val: -38.7; MMP-2 counter: 54.2*; Thrombin counter: -5.4

How did N=C(N)c1ccc(/C=C/c2ccc(C(=N)N)cc2O)cc1 do in these assays?
Rpn11 block: inactive; CRFBP-R2 block: -2.6; CSN inh: 45.7*; TPT1 inh: -1.9; CRFR2-BP ag: 1.9; HNF4A DNA FP: 18.2; CSN deneddyl val: -17.4; MMP-2 counter: -2.4; Thrombin counter: 31.9*

Results for N=C1S/C(=C\c2ccco2)C(=O)N1c1nccs1 ?
Rpn11 block: inactive; CRFBP-R2 block: 12.0; CSN inh: 20.5; TPT1 inh: 0.4; CRFR2-BP ag: -0.2; HNF4A DNA FP: -4.3

Results for Cc1[nH]c2ccc(Br)cc2c(=O)c1CN1CCCCCC1 ?
Rpn11 block: inactive; CRFBP-R2 block: 3.9; CSN inh: 11.7; TPT1 inh: 0.3; CRFR2-BP ag: 1.7; HNF4A DNA FP: 10.4

What do the screens show for `Cc1cccc(C(=O)N/N=C/c2ccccn2)c1`?
Rpn11 block: inactive; CRFBP-R2 block: -0.9; CSN inh: 2.8; TPT1 inh: 1.3; CRFR2-BP ag: -0.3; HNF4A DNA FP: 3.0

What do the screens show for `COc1ccc(Cl)cc1NC(=O)c1[nH]c(C)c(C(C)=O)c1C`?
Rpn11 block: inactive; CRFBP-R2 block: 9.3; CSN inh: 1.1; TPT1 inh: 1.1; CRFR2-BP ag: 2.2; HNF4A DNA FP: -0.3

What do the screens show for `O=C1NC(=S)S/C1=C/c1ccc(N2CCOCC2)o1`?
CRFBP-R2 block: -56.5; CSN inh: 118.3*; TPT1 inh: 15.4; CRFR2-BP ag: 52.0*; HNF4A DNA FP: 114.8; CSN deneddyl val: 100.1*; MMP-2 counter: -25.0*; Thrombin counter: -50.5

Results for CN(C)CCCN(C(=O)c1ccc(S(=O)(=O)N2CCc3ccccc3C2)cc1)c1nc2ccc(F)cc2s1 ?
Rpn11 block: inactive; CRFBP-R2 block: -150.8; CSN inh: 98.5*; TPT1 inh: -4.4; CRFR2-BP ag: 44.6; HNF4A DNA FP: 57.0*; CSN deneddyl val: -32.8; MMP-2 counter: -0.6; Thrombin counter: -13.6

What do the screens show for `C=CCn1c(CCc2ccccc2)nnc1SCC(N)=O`?
Rpn11 block: inactive; CRFBP-R2 block: -1.2; CSN inh: -5.4; TPT1 inh: -3.9; CRFR2-BP ag: -0.7; HNF4A DNA FP: 5.3

Results for O=C(CN(CC1CCCO1)C(=O)CNS(=O)(=O)c1ccc(F)cc1)NCC1CCCO1 (stereo unspecified) ?
Rpn11 block: inactive; CRFBP-R2 block: 4.8; CSN inh: 4.9; TPT1 inh: -1.3; CRFR2-BP ag: 0.1; HNF4A DNA FP: -1.8

How did Cc1c(O)nc(SC2CC(=O)N(c3ccccc3)C2=O)[nH]c1=O (stereo unspecified) do in these assays?
Rpn11 block: inactive; CRFBP-R2 block: -1.8; CSN inh: 2.3; TPT1 inh: -1.7; CRFR2-BP ag: 0.3; HNF4A DNA FP: 0.0

How did CCCCn1c(NC(=O)c2ccccc2)c(C#N)c2nc3ccccc3nc21 do in these assays?
CRFBP-R2 block: -45.2; CSN inh: 69.1*; CRFR2-BP ag: -0.6; HNF4A DNA FP: 85.4*; CSN deneddyl val: 48.8; MMP-2 counter: 4.0; Thrombin counter: -11.2

What do the screens show for `CCN(CC)CCNS(=O)(=O)c1ccc2[nH]cc(C(=O)O)c(=O)c2c1`?
Rpn11 block: inactive; CRFBP-R2 block: 16.6; CSN inh: -4.7; TPT1 inh: -0.2; CRFR2-BP ag: -3.1; HNF4A DNA FP: -5.7

What do the screens show for `COc1ccc(NC(=O)COc2ccc(/C=N/NC(=O)c3cccnc3)cc2OC)cc1`?
Rpn11 block: inactive; CRFBP-R2 block: -9.8; CSN inh: -0.8; TPT1 inh: -0.1; CRFR2-BP ag: -0.9; HNF4A DNA FP: 2.7

How did CCOc1cc(/C=N/NC(=O)c2ccc(-c3csc(Nc4ccc(C)cc4)n3)cc2)ccc1OCC(=O)O do in these assays?
Rpn11 block: inactive; CRFBP-R2 block: -8.2; CSN inh: 49.2*; CRFR2-BP ag: 1.2; HNF4A DNA FP: -14.8; CSN deneddyl val: 45.2; MMP-2 counter: 30.2*; Thrombin counter: -5.2

What do the screens show for `CCN1C(=O)/C(=C/N2CCc3ccccc32)SC1=S`?
CRFBP-R2 block: -28.5; CSN inh: 37.0*; TPT1 inh: 17.6; CRFR2-BP ag: 27.3; HNF4A DNA FP: 50.2; CSN deneddyl val: 103.9*; MMP-2 counter: 0.8; Thrombin counter: -8.9

What do the screens show for `O=C1OCCN1c1c(-c2ccccc2)c(-c2cccs2)nc2c(-c3ccccc3)cccc12`?
Rpn11 block: inactive; CRFBP-R2 block: 5.7; CSN inh: 1.9; TPT1 inh: 1.3; CRFR2-BP ag: 3.8; HNF4A DNA FP: 2.8

What do the screens show for `COc1cc2c(oc(=O)c3cc(C)cc(OC)c32)c2c(C3OC(C)C(O)C(C)(O)C3O)ccc(O)c12` (stereo unspecified)?
Rpn11 block: inactive; CRFBP-R2 block: -36.7; CSN inh: 35.4*; CRFR2-BP ag: -2.4; HNF4A DNA FP: -10.6; CSN deneddyl val: 107.3*; MMP-2 counter: 6.2; Thrombin counter: -0.4
